Bioassay records from PubChem.
This is a sample that favours compounds with a hit; in the whole collection about 2.8% have one here.
NR3A LBD binder: modulates the human NR3A ligand-binding domain; NR3A LBD differential scanning fluorimetry, Tm shift; 0% = protein alone, 100% = glycine-bound protein; Tm shift relative to glycine control, % at 25 µM; actives 2.5% (n = 340,000);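 active = melting temperature shift of at least 10% of the positive control shift, at one fixed dose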
T cell modulator: T cell immune modulation candidate | 2C CD8+ T cell-vesicle binding, flow cytometry; hits give low values | response (vesicle binding), % at 7 µM | actives 0.068% (n = 330,000);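 active = response, share of CD8 T cells binding vesicles, and their 90th percentile fluorescence all below set limits, cut at about 80% in these data, passing the limit was not always enough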;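 note: values below 100% mean blocked vesicle binding to the CD8+ T cells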
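Also added: QL9-peptide-loaded Drosophila micro-vesicles bearing Ld, ICAM-1 and B7-1; Test system: purified 2C TCR transgenic mouse naive CD8+ T cells; Measured by: cytometric PE anti-B7-1 and Alexa647 anti-CD8 signals after 1% paraformaldehyde fixation; Timing: binding step 1.5 h, 37 °C, antibody labelling 20 min, ice.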
GASC-1 inh: inhibitors of human GASC-1 (JMJD2C) demethylase; actives 0.069% (n = 330,000); AID 2099; Q9H3R0; GST-JMJD2C(1-420) H3K9me3 demethylation, DELFIA europium; inhibition, % at 2.35 µM;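 active = more than half of a compound's replicate wells show inhibition beyond 50%, single wells judged on their own value; inconclusive = some, but no more than half, of replicates pass 50% inhibition; inactive = no replicate passes 50% inhibition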;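 note: signal counts dimethyl H3K9 product captured on neutravidin plate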
Target sequence (Q9H3R0 1-420 limits assumed): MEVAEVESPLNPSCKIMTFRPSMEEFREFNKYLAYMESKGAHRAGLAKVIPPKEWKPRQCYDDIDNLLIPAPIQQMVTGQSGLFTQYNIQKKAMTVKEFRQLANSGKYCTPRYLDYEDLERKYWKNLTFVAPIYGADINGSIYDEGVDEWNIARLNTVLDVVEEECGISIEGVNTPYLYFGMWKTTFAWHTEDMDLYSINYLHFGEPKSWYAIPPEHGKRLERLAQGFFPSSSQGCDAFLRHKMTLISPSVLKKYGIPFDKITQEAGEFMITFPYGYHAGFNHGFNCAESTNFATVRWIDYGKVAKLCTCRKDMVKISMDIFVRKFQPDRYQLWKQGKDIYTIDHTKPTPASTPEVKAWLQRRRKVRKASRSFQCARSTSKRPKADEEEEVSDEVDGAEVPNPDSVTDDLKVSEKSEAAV
Rtt109 HAT inh: inhibitors of Candida albicans Rtt109/Vps75 histone acetyltransferase; purified Rtt109/Vps75, ThioGlo CoA-SH fluorescence, 4 h; Q5AAJ8; actives 0.16% (n = 330,000); inhibition, % at 34.9 µM; AID 540336;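 active = inhibition of at least 50% in every replicate; inconclusive = best replicate reaches 50% inhibition but some replicates fall short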
Each line names hits and unclear results; the compound was inactive in the other large screens; ! = not confirmed by another sample.

O=C(CCC(=O)N1CCN(c2ccccc2F)CC1)c1ccc(F)cc1	none
N#CCC(=O)Nc1ccc(C(=O)Nc2ccc3c(c2)OCO3)cc1	NR3A LBD binder 29
COc1cccc(OC)c1OCCCOc1ccc(C)cc1Br	NR3A LBD binder 10
CC1(C)C[C@H]2C3=CCC4[C@@]5(C)CC[C@H](O)[C@@](C)(CO)C5CC[C@@]4(C)[C@]3(C)C[C@@H](O)[C@@]2(CO)[C@@H](O)[C@@H]1O (stereo partly specified)	none
COC(=O)c1nn(-c2ccccc2)c(Cl)c1/C=N/O	none
CNS(=O)(=O)c1cccc(C(=O)OCC(=O)N2c3ccccc3CC2C)c1 (stereo unspecified)	NR3A LBD binder 13.9
O=C(/C=C/c1ccccc1Cl)Nc1cccc(O)c1	NR3A LBD binder 30
Cc1cn(CC(=O)NCc2ccc(N(C)C)cc2)c(=O)[nH]c1=O	none (no result: T cell modulator, GASC-1 inh)
C#CCOCCOCCOCCNc1nc(N2CCN(C(=O)CCCCCCCCCCNC(=O)[C@H]([C@@H](C)CC)n3cc(CCCCCN)nn3)CC2)nc(N2CCN(C(=O)CCCCCCCCCCNC(=O)[C@H](CO)n3cc(CCCCCN)nn3)CC2)n1	NR3A LBD binder 28
c1ccc2c(c1)nc1n2CCN1CCN1CCCC1	none
Cc1ccc(Cl)cc1N(C)C(=O)Cn1ncc2c([nH]c3ccccc32)c1=O	none
Cc1cc(C(=O)N/N=C/c2ccc(-c3ccc([N+](=O)[O-])cc3C)o2)n[nH]1	none
COc1ccc(/C=C/C(=O)Nc2ccccc2C(=O)O)cc1	NR3A LBD binder 20
CCc1c(C)nc(SCC(=O)Nc2nc(-c3ccc(OC)cc3)cs2)[nH]c1=O	T cell modulator 53
CS(=O)(=O)c1ccc(Cl)c(NC(=O)CN2CCN(C(=O)c3cccs3)CC2)c1	none
CC1(c2ccccc2)NC(=O)N(CC(=O)NCc2cccc(Cl)c2)C1=O (stereo unspecified)	none
COc1ccc(/C=N/NC(=S)N[C@H]2CC3CCC2C3)cc1 (stereo partly specified)	NR3A LBD binder 26
COc1ccc(C)cc1NC(=O)Nc1ccc2c(c1)CCC2	NR3A LBD binder 11
O=C1CN(C(=O)COC(=O)COc2ccccc2)c2ccccc2N1	none
Cc1sc2ncnc(OCC(=O)NCc3cccs3)c2c1C	none
CCOC(=O)C1(C(=O)OCC)C(C(=O)c2ccccc2)C1c1ccccc1 (stereo unspecified)	none (no result: T cell modulator, GASC-1 inh)
CC(C)(C)OC(=O)NOCC(=O)N(Cc1ccccc1)CC(O)COc1ccccc1 (stereo unspecified)	none
CC1(C)COC(c2cccn2Cc2ccc(F)cc2Cl)=N1	none
O=C(Nc1cccc(-n2cnnn2)c1)c1ccoc1COc1ccc(Cl)cc1	NR3A LBD binder 21.2
Clc1ccc(Nc2nc(-c3ccncc3)cs2)cc1	NR3A LBD binder 10
CNc1nc(N/N=C/c2ccc([N+](=O)[O-])cc2)nc(Nc2ccccc2)n1	NR3A LBD binder 29.9
O=C(CN1C(=O)NC2(CCCC2)C1=O)N1CCN(S(=O)(=O)c2cccc(F)c2)CC1	NR3A LBD binder 16
CCCC[C@@H]1CNCCN1CC1(c2ccccc2)CC1	none
CCc1ccccc1NC(=S)Nn1cnnc1	none (no result: NR3A LBD binder)
Nc1c(C(=O)Nc2ccccc2F)sc2nc(-c3cccnc3)ccc12	NR3A LBD binder 14.6
CCOc1ccc(NC(=O)Cn2nnc(-c3ccccc3NC(=O)c3cccs3)n2)cc1	NR3A LBD binder 15.0
CCCCCc1nc2sc3c(c2c(=O)n1NC(=O)c1ccc([N+](=O)[O-])cc1)CC(C)(C)OC3	NR3A LBD binder 12 (no result: Rtt109 HAT inh)
CCOC(=O)Cc1csc(NC(=O)CCC(=O)O)n1	none (no result: Rtt109 HAT inh)
O=C(COc1ccc(Cl)cc1Br)NCC(c1ccco1)N1CCCC1 (stereo unspecified)	none
CCc1ccccc1NCC(=O)Nc1ccc(Cl)c(C(F)(F)F)c1	NR3A LBD binder 21
C/C(CC(=O)Nc1ccc(Cl)c(C(F)(F)F)c1)=N\NC(=O)c1cccc(O)c1	none
Fc1ccc(Nc2nc(-c3ccncc3)cs2)cc1	none
O=[N+]([O-])c1cccc(-c2ccc(/C=N/NC(=S)Nc3cccc(F)c3)o2)c1	NR3A LBD binder 28
O=c1c2ccccc2nc(N/N=C/c2ccc(O)cc2)n1O	none
O=C(Cc1c(F)c(F)c(F)c(F)c1F)Nc1nc(-c2ccccc2)cs1	NR3A LBD binder 12
Cn1c(N)c(C(=O)COC(=O)/C=C/c2ccc(F)cc2)c(=O)n(C)c1=O	none
O=C(COc1cc(Cl)c(Cl)cc1Cl)Nc1ccncc1	NR3A LBD binder 545
C[C@H](CO)N1C[C@H](C)[C@@H](CN(C)C(=O)Nc2ccccc2)Oc2c(NC(=O)Nc3ccc(C(F)(F)F)cc3)cccc2C1=O	NR3A LBD binder 28.3
N=C1S/C(=C\c2ccccc2F)C(=O)N1c1ccc(F)cc1	NR3A LBD binder 11
CN(C(=O)c1ccc(NC(=O)Cc2cccc(NC(=O)C3CCCN(C(=O)C4CC4)C3)c2)cc1)C1CC1 (stereo unspecified)	none (no result: T cell modulator, GASC-1 inh)
O=C(Cc1ccc(F)cc1)OCC(=O)N1CCN(S(=O)(=O)c2ccc(Cl)cc2)CC1	none (no result: Rtt109 HAT inh)
COc1ccc(N2CCN(S(=O)(=O)c3ccc4c(c3)NC(=O)CC(=O)N4)CC2)cc1	none
O=C(Nc1ccc(-c2nc3cccnc3s2)cc1)c1ccco1	NR3A LBD binder 11.5
NS(=O)(=O)c1ccc(N/N=C/c2cn(-c3ccccc3)nc2-c2ccccc2)c([N+](=O)[O-])c1	none
O=C(Nc1ccc(Cl)cc1)OCc1ccccn1	NR3A LBD binder 21.6
COc1ccc(-c2coc3cc(O)cc(O)c3c2=O)cc1	NR3A LBD binder 12
Clc1ccc(C=Cc2ccccn2)cc1	none (no result: T cell modulator, GASC-1 inh)
Cc1ccc(NC(=O)CN2C(=O)S/C(=C/c3ccc(-c4cc(C(=O)O)ccc4C)o3)C2=O)cc1C	none
O=C(CSc1nc(-c2ccccc2)nn1C(=O)c1ccccc1)Nc1cccc([N+](=O)[O-])c1	NR3A LBD binder 13
O=C(CSCc1ccc(Br)cc1)Nc1ccc(S(=O)(=O)N2CCOCC2)cc1	none
O=C(Nc1ccc(C(F)(F)F)cc1[N+](=O)[O-])O[C@H]1[C@H](Cc2ccccc2)NS(=O)(=O)[C@H]2C[C@@H]3C=C[C@]12O3	none
CCOC(=O)c1ccc(Nc2ncnc3nc[nH]c23)cc1	none
C/C(=N\Nc1ccc([N+](=O)[O-])cc1)c1cccc(N)c1	NR3A LBD binder 29
CSc1ccc(C(=O)C2CCCN(C(=O)CCc3c(C)nn(C)c3C)C2)cc1 (stereo unspecified)	none
O=C(N/N=C/c1ccc(-c2cccc([N+](=O)[O-])c2)o1)c1cccs1	NR3A LBD binder 14.1
COc1ccccc1-c1oc2ccccc2c1-c1ccc2cc[nH]c2c1	NR3A LBD binder 21
O=C(COc1cc(Cl)c(Cl)cc1Cl)NC(=O)Nc1ccc2c(c1)OCCO2	NR3A LBD binder 19
CCOC(=O)N1CCN(c2ccc(N3C(=O)CCCC3=O)cc2[N+](=O)[O-])CC1	none
COc1ccc(-n2c(SCC(=O)Nc3cccc(S(N)(=O)=O)c3)nc3ccccc3c2=O)cc1OC	none
COc1ccccc1OCCNC(=O)C1CC(=O)N(c2cccc(SC)c2)C1 (stereo unspecified)	NR3A LBD binder 17
COc1ccccc1N=Cc1c(C)c(C#N)c2[nH]c3ccccc3n2c1=O	GASC-1 inh 58.5
O=S(=O)(c1ccc(Cl)cc1)N1CCC(O)(c2cccnc2)CC1	T cell modulator 0.0
C[C@H](CO)N1C[C@H](C)[C@@H](CN(C)C(=O)Nc2ccc(C(F)(F)F)cc2)Oc2ccc(NC(=O)Nc3ccc4c(c3)OCO4)cc2C1=O	NR3A LBD binder 10.6 (no result: GASC-1 inh)
CCN(C(=O)COC(=O)C1CCN(S(=O)(=O)c2ccc(C)c(C)c2)CC1)C1CCCCC1	none (no result: GASC-1 inh)
